Results from PubChem BioAssay AID504382 (The Scripps Research Institute Molecular Screening Center, 2011).
Out of some 2,500 compounds screened, about 460 (18%) were called active.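 How the source made its calls: active means mean activation above a cutoff of low control average plus 3 SD from the earlier screen (cut at about 12% in these data); inactive means the rest.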 These entries were drawn from the full list.

Test: IANBD-channel fluorescence artefacts in buffer – biochemical, artefact control for cardiac RTF calcium sensitizer project, confirmation (AID 504382)
Conditions: IANBD fluorescence interference counterscreen, EC20 Ca2+, at 7.2 µM, stronger effect = higher value, scaled: EC20 calcium 0, EC100 calcium 100
Summary of the method: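 Also added: EC20 calcium, 0.472 mM; dosing: single nominal 7.2 µM compound dose, 0.7% DMSO final; timing: 15 min, 25 °C; detection: fluorescence intensity, excitation 480 nm, emission 540 nm; replicates: each compound tested in triplicate wells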

SMILES	fluorescence artifact activation
CCOC(=O)N1CCC(Nc2nc3ccccc3nc2NS(=O)(=O)c2ccc(Cl)cc2)CC1	-0.02% (inactive)
CNC(=O)N(O)C1N(C)C(=O)N(CC(=O)OC)C1(C)C (stereo not given)	12.4% (active)
O=C(NC1CCCCC1)C(c1ccc(F)cc1)N(Cc1ccccc1)C(=O)CN1C(=O)c2ccccc2S1(=O)=O (stereo not given)	27.8% (active)
CCOC(=O)CCC(=O)NCc1ccc2c(c1)cc(C)n2C	0.01% (inactive)
CCOc1ccccc1N1CCN(CC(=O)c2c(N)n(C)c(=O)n(C)c2=O)CC1	2.53% (inactive)
O=C(OCCN1CCCCC1)c1ccccc1Br	-0.03% (inactive)
CC1C2(C)OC(=N)C(C#N)(C(C)O2)C1(C#N)C#N (stereo not given)	0.64% (inactive)
COc1ccc(OCC(=O)OCCNC(=O)c2cccnc2)cc1	0.14% (inactive)
CN(C(=O)C1CCC1C(=O)O)c1nc(-c2ccc(Cl)s2)cs1 (stereo not given)	21.3% (active)
COc1ccc(OC(C)C(=O)Nc2cccc(OC)c2)cc1 (stereo not given)	0.45% (inactive)
COc1ccc(NC(=O)CC2C(=O)N(Cc3ccco3)C(=S)N2C(C)C)cc1 (stereo not given)	23.2% (active)
CCN(CC)Cc1c(O)ccc2c1O/C(=C\C=C\c1ccccc1)C2=O	0.87% (inactive)
CCCc1cc(=O)[nH]c(SCC)n1	0.11% (inactive)
O=C(c1ccccc1)N1CCCCC1	2.65% (inactive)
CCOc1ccc(NC(=O)COC(=O)CCN2C(=O)C3CC=CCC3C2=O)cc1OCC (stereo not given)	0.5% (inactive)
Cc1cc(C)c(OCCOCCN2CCNCC2)c(C)c1	0.06% (inactive)
O=C(OCCN1C(=O)c2cccc3c(N4CCOCC4)ccc(c23)C1=O)c1ccc(Cl)cc1	1.59% (inactive)
Cc1ccc(S(=O)(=O)c2cc(C#N)c(=O)[nH]c2N)cc1	6.68% (inactive)
CCOC(=O)C1=C(C)N=c2s/c(=C/c3ccc(OCC(=O)O)cc3)c(=O)n2C1c1ccc(SC)cc1 (stereo not given)	0.15% (inactive)
CC(C)(C)NCc1cc(Cl)ccc1OCc1cccs1	13.9% (active)
CN(C)c1ccc(/C=C2\SC(N3CCCCC3)=NC2=O)cc1	193% (active)
Cc1cc([N+](=O)[O-])ccc1-c1ccc(/C=N/NC(=O)c2ccc(Br)o2)o1	0.29% (inactive)
O=C(O)CSc1ncnc2scc(-c3ccc(Br)cc3)c12	0.71% (inactive)

SMILES	fluorescence artifact activation
Cc1cc2nc3c(=O)[nH]c(=S)[nH]c3nc2cc1NC(=O)C(F)(F)F	5.96% (inactive)
COc1ccccc1NS(=O)(=O)c1cc(NC(=O)c2cc3ccccc3oc2=O)ccc1C	16.8% (active)
C/C(=C\C=C(C#N)C#N)c1cc(C#N)c(N)o1	3.09% (inactive)
CCCN1C(=O)/C(=C/C=C2\N(CC)c3ccccc3C2(C)C)SC1=S	0.48% (inactive)
O=C1CCc2cc(S(=O)(=O)NC3CCCCC3)ccc2N1	-0.07% (inactive)
O=S(=O)(c1ccccc1Cl)N1CCC(Cc2ccccc2)CC1	0.09% (inactive)
O=C(NC1CCCCC1)c1cc2nc3c(c(C(F)(F)F)n2n1)CCCC3	7.01% (inactive)
COc1ccc(-c2nc(/C=C3\C(C)=Nc4ccccc43)c(O)o2)cc1	1.03% (inactive)
COCCn1c(SCC#N)nnc1-c1ccc([N+](=O)[O-])cc1	-0.11% (inactive)
CC(C(=O)O)N1C(=O)/C(=C/c2cccn2C)SC1=S (stereo not given)	6.16% (inactive)
COCCCN1C(=O)/C(=C/c2ccc(CNS(=O)(=O)c3ccccc3)o2)C(C(=O)OC)=C1C	0.04% (inactive)
Cc1c(C)[n+](=O)c(-c2ccc(Br)cc2)c(C)n1[O-]	412% (active)
CCC[C@@H](CN1CCC[C@H]1CN1C(N)=NC[C@@H]1Cc1ccccc1)N1C[C@@H](Cc2ccccc2)N(CCCC2CCCC2)C1=N	7.46% (inactive)
Cc1ccc(Cn2cc(CCC(=O)O)c3ccccc32)cc1	2.34% (inactive)
S=C(NCCCN1CCOCC1)Nc1ccc(-c2nc3ccccc3[nH]2)cc1	0.17% (inactive)
COCCN1C(=O)/C(=C/c2ccc(N3CCCC3)cc2C)SC1=S	0.17% (inactive)
CC(=O)Nc1ccc(Nc2c3c4c(cccc4n(C)c2=O)C(=O)c2ccccc2-3)cc1	5.51% (inactive)
O=C(NCCNC(=O)c1cccs1)c1ccco1	10.5% (inactive)
CCCCNc1ccc2c3c(cccc13)C(=O)N(CCCC)C2=O	-0.02% (inactive)
CCC1OC23CCCCC2C(C#N)(C(=N)O3)C1(C#N)C#N (stereo not given)	0.21% (inactive)
Cc1ccc(/C=C2/NC(=O)N(Cc3ccccc3F)C2=O)s1	0.1% (inactive)
CCc1ccc(C(=O)Nc2cccnc2Oc2ccc(Cl)cc2)cc1	3.19% (inactive)
CN1CCc2c(sc3nc(SCC(N)=O)n(-c4ccccc4)c(=O)c23)C1	-0.02% (inactive)

SMILES	fluorescence artifact activation
CCOC(=O)/C(=C\c1c[nH]c2ccccc12)NC(C)=O	7.92% (inactive)
CC(NC(=O)CN1CCC(C(N)=O)CC1)c1ccccc1 (stereo not given)	-0.04% (inactive)
Cc1csc(NS(=O)(=O)c2cccc([N+](=O)[O-])c2)n1	0.08% (inactive)
COc1ccc(CC(=O)NNC(=O)c2ccncc2)cc1	0.18% (inactive)
Cc1ccc(-c2nc(N)n(C(=O)c3cccnc3)n2)cc1	57.1% (active)
CN1/C(=C\C=C2/SC(=S)NC2=O)C(C)(C)c2ccccc21	0.11% (inactive)
COc1ccc(C2c3ccc(O)cc3Oc3ncn(CCN4CCOCC4)c(=N)c32)cc1OC (stereo not given)	5.12% (inactive)
Cc1cc(C)c[n+](-c2[nH]c(=O)sc2/C=N/NC([S-])=Nc2ccccc2)c1	0.17% (inactive)
Cc1ccc2nc(/C(C#N)=C/c3ccc(-c4ccccc4C(=O)O)o3)[nH]c2c1	0.32% (inactive)
NC(=O)c1c(NC(=O)C2COc3ccccc3O2)sc2c1CCN(Cc1ccccc1)C2 (stereo not given)	0.08% (inactive)
C=CCn1c(C)cc(-c2csc(N)n2)c1C	2.95% (inactive)
CCCN1C(=O)c2cccc3c(N4CCCCC4)ccc(c23)C1=O	0.47% (inactive)
COCCN1C(=O)/C(=C/c2ccc(N3CCCC3)cc2)SC1=S	0.34% (inactive)
COc1ccccc1C1=NOC(Cn2c(=O)c3c(ncn3C)n(C)c2=O)C1 (stereo not given)	0.23% (inactive)
CCOc1cccc(NC(=O)/C(C#N)=C\c2cn(CC(=O)O)c3ccccc23)c1	0.19% (inactive)
CC1(C)CCN2CCC(C)(C)c3c(O)ccc1c32	11.3% (inactive)
NS(=O)(=O)c1ccc(N2N=C(c3ccccc3)CC2c2ccccc2)cc1 (stereo not given)	15.1% (active)
COc1ccc(-n2c(O)c(/C=N/NS(=O)(=O)c3ccc(C)c([N+](=O)[O-])c3)c3ccccc3c2=O)cc1OC	-0.02% (inactive)
C[C@H](CO)N1C[C@H](C)[C@@H](CN(C)C(=O)Nc2ccc(F)cc2)Oc2ccc(NS(C)(=O)=O)cc2C1=O	0.09% (inactive)
Nc1ccn([C@H]2C[C@H](O)[C@@H](CO)O2)c(=O)n1	0.1% (inactive)
COc1cc(/C=C(\C#N)c2nc3ccccc3s2)ccc1OCC(=O)Nc1ccccc1	36.6% (active)
CC(=O)Nc1ccc(Nc2cc(N(C)C)c3nonc3c2[N+](=O)[O-])cc1	33.2% (active)
O=c1c2ccccc2cnn1Cc1n[nH]c(=S)n1-c1ccccc1Cl	2.78% (inactive)

SMILES	fluorescence artifact activation
C=C1CCN([C@@H](Cc2ccccc2)C(=O)O)S(=O)(=O)c2ccccc21	4.75% (inactive)
CCOC(=O)c1c(NCC(C)C)c2ccccc2[nH]c1=O	39.3% (active)
O=C(c1ccccn1)N(Cc1cccs1)C1(C(=O)NC2CCCCC2)CCCCC1	0.12% (inactive)
Nc1ccc2c(O)cc(S(=O)(=O)O)cc2c1	0.19% (inactive)
CCCN1C(=O)/C(=C/c2ccc(N3CCCC3)c(C)c2)NC1=S	0.06% (inactive)
Nc1c(S(=O)(=O)c2ccccc2)c2nc3ccccc3nc2n1Cc1ccco1	22.8% (active)
CCC1SC(=Nc2cccc(C)c2)NC1=O (stereo not given)	50% (active)
CC1=NN(c2ccc(Br)cc2)C(=O)/C1=C/c1ccc(-c2ccccc2C(=O)O)o1	0.09% (inactive)
CCOC(=O)c1sc(N)c(C#N)c1COC(=O)CNC(=O)c1cc(OC)c(OC)c(OC)c1	3.51% (inactive)
COc1ccc(COc2cc(-c3cccc(OC)c3)nc3ccc(NC(=O)c4ccc(C)cc4)cc23)cc1	0.13% (inactive)
COc1ccc(-c2cc(C3CC3)nc(SCC(=O)c3cccs3)c2C#N)cc1	0.1% (inactive)
S=C1NC2=C(CCC/C2=C\c2ccccc2)C(c2ccccc2)N1 (stereo not given)	0.06% (inactive)
COCCn1c(=O)c2ccccc2c2ccccc2c1=O	17.2% (active)
CN(C)/C=C/C(=O)c1ccc(Br)s1	0.3% (inactive)
CC(=O)c1cc(NC(=O)c2ccc(C)cc2)c(=O)oc1/C=C/N(C)C	15.6% (active)
O=C1/C(=C/c2cccs2)N=C(c2cccs2)N1Nc1ccccc1	4.3% (inactive)
O=C(NCC(=O)N(Cc1cccs1)C(C(=O)NC1CCCCC1)c1ccncc1)c1ccco1 (stereo not given)	0.04% (inactive)
Cc1[nH]c(C)c(S(=O)(=O)N2c3ccccc3CC2C)c1C(=O)N1CCCCC1 (stereo not given)	43.6% (active)
COc1ccc(CC(=O)N(C)Cc2cccc(F)c2)cc1S(=O)(=O)N1CCOCC1	0.26% (inactive)
COc1cc(/C=C(/C#N)C(=O)NCCCc2ccccc2)ccc1OCC(=O)O	0.24% (inactive)
Cc1ccc(N2C3=C(C(=O)CC(C)(C)C3)C(c3cn(C)nc3C)C3=C2CC(C)(C)CC3=O)cc1	8.85% (inactive)
